In publication PMC8286830 (Biochemical Journal, 2021):
Several values for one entry are separate records, joined by “and”; a condition that tells them apart may be missing. Identical values can stand only once. Entries after “also recorded” stand apart in the source; their conditions may differ.

What was measured:
[1] = tested on: TgCEN1; experiment: DLS particle size of TgCEN1; assay type: physicochemical, Toxoplasma gondii
[2] = tested on: TgCEN1; experiment: Turbidimetry at 340 nm, TgCEN1 self-assembly; assay type: physicochemical, Toxoplasma gondii
Outline: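 Full-length protein (E. coli Rosetta) at 20 µM in 20 mM Tris–HCl, 20 mM KCl pH 7.5, 37°C, A340 recorded versus time. Run with 1 mM CaCl2, with 1 mM EGTA, or with EGTA added to Ca2+-saturated protein. Ca2+ series 5–2000 µM, read at 25 min versus metal/protein ratio. Also varied: temperature 4–45°C, protein 5–50 µM, KCl 0–150 mM, and 600 µM ANS.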

[3] = tested on: TgCEN1; experiment: DLS thermal ramping of TgCEN1; assay type: physicochemical, Toxoplasma gondii; conditions: 5 µM protein, 1 mM CaCl2, pH 7.5
Outline: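 Full-length recombinant protein (E. coli Rosetta) at 5 µM with 1 mM CaCl2 in 20 mM Tris–HCl, 20 mM KCl pH 7.5, clarified by centrifugation. Temperature stepped from 15 to 45°C in 1°C increments, with DLS size measured at each step. Z-average (intensity-weighted mean hydrodynamic size) recorded; midpoint from logistic fit.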

[4] = via N-terminal EF-hands, in vitro; cited from earlier work
[5] = biological target: T1, Δ21TgCEN1 (Toxoplasma gondii, UniProt A0A125YHX7); experiment: DLS particle size / count rate of Δ21TgCEN1; assay type: physicochemical; conditions: all other conditions: temperature, protein concentration, KCl, ANS
T1 sequence (A0A125YHX7 22-169): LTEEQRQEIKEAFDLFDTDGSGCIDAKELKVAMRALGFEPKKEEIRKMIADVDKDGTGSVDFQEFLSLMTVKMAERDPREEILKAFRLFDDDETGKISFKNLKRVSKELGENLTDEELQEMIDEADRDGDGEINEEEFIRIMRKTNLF
Outline: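 Recombinant tag-free Δ21TgCEN1 from E. coli Rosetta (Ni affinity, TEV cleavage). For DLS, 10 µM protein in 20 mM Tris–HCl, 20 mM KCl pH 7.5 with 1 mM CaCl2 at 37°C was spun at 21 000 g for ≥30 min, then measured before and after adding 50 µM N21 peptide. Diameter was reported as number distribution. In parallel, A340 turbidity of 20 µM protein was followed over time.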

[6] = biological target: T1, Δ21TgCEN1; experiment: Turbidimetry at 340 nm, Δ21TgCEN1; assay type: physicochemical
Outline: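 Construct lacking residues 1–21 (E. coli Rosetta) at 20 µM in 20 mM Tris–HCl, 20 mM KCl pH 7.5, 1 mM CaCl2, 37°C. A340 followed over time, before and after adding 50 µM synthetic N-terminal peptide (residues 1–21). Peptide alone with CaCl2 run as a control trace.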

[7] = tested on: N-TgCEN1; experiment: Turbidimetry at 340 nm, N-TgCEN1; assay type: physicochemical, Toxoplasma gondii; conditions: 20 µM, 1 mM CaCl2, 20 mM KCl pH 7.5, 37°C
Outline: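 Recombinant N-domain (1–94) or C-domain (95–169), Ni-affinity purified. A340 followed over time in a 1 cm cuvette. Standard conditions: 20 µM protein, 20 mM Tris–HCl, 20 mM KCl pH 7.5, 1 mM CaCl2, 37°C. Conditions also varied: CaCl2 0–2 mM, temperature 4–45°C, protein 5–50 µM, KCl 0–150 mM, or 600 µM ANS added.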

[8] = tested on: N-TgCEN1; experiment: DLS particle size of N-TgCEN1; assay type: physicochemical, Toxoplasma gondii; conditions: 10 µM
Outline: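 Domains produced in E. coli Rosetta: N-domain residues 1–94 and C-domain 95–169. […] 10 µM protein in 20 mM Tris–HCl pH 7.5, 1 mM CaCl2, at selected KCl concentrations or with 600 µM ANS. Samples centrifuged at 21 000 g for ≥30 min; filtered buffers. Hydrodynamic diameter reported as number distribution (633 nm laser, 173°).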

B1: TgCEN1: centrin isoform 1 from Toxoplasma gondii, full-length, overexpressed in E. coli (protein)
chain: MHSRKGASSLPRGRGAGKKTELTEEQRQEIKEAFDLFDTDGSGCIDAKELKVAMRALGFEPKKEEIRKMIADVDKDGTGSVDFQEFLSLMTVKMAERDPREEILKAFRLFDDDETGKISFKNLKRVSKELGENLTDEELQEMIDEADRDGDGEINEEEFIRIMRKTNLF
In the case of B1, the hydrodynamic diameter ([1]; 10 µM, 1 mM CaCl2, 20 mM Tris–HCl, 20 mM KCl pH 7.5, 37°C, DLS number distribution, no additive) is reported as 570 ± 5 nm and ~570 nm, the number-averaged hydrodynamic diameter ([1]; 10 µM, absence of Ca^2+ (1 mM EGTA), 20 mM Tris–HCl, 20 mM KCl pH 7.5, 37°C, DLS number distribution) is reported as 7.54 ± 0.01 nm and the association state ([1]; 150 mM KCl, 1 mM CaCl2, 37°C) is reported as “monomeric in solution”. The hydrodynamic diameter ([1]; high ionic strength (KCl), 20 mM Tris–HCl pH 7.5, 1 mM CaCl2, 37°C) was about 7 nm, the hydrodynamic diameter ([1]; low salt concentrations, 20 mM Tris–HCl pH 7.5, 1 mM CaCl2, 37°C) was 600–800 nm and the “self-assembly at high ionic strength (turbidity at 340 nm)” value ([2]; 0–150 mM KCl, 20 mM Tris–HCl pH 7.5, 1 mM CaCl2, 37°C) was “clear inhibition of self-assembly process at high ionic strength”. The “turbidity at 340 nm” value ([2]; 20 µM, 1 mM CaCl2, 20 mM Tris–HCl, 20 mM KCl pH 7.5, 37°C) was “clear increase in turbidity”, the “turbidity at 340 nm” value ([2]; EGTA added to Ca^2+-saturated TgCEN1, 20 µM, pH 7.5, 37°C) was “significantly reduced” and the “turbidity change on Mg^2+ addition” value ([2]; Mg^2+ up to 10 mM, data not shown) was “No changes in the turbidity profiles”. The “self-assembly rate and plateau (turbidity at 340 nm)” value ([2]; increasing TgCEN1 concentration (5–50 µM), 1 mM CaCl2, 37°C) was “faster self-assembly process and a higher plateau”, the “self-assembly rate and plateau (turbidity at 340 nm)” value ([2]; increasing temperature (4–45°C), 1 mM CaCl2) was “increase in the slope of the growth phase at 340 nm and a higher plateau” and the “light scattering below threshold concentration” value ([2]; protein concentrations less than 5 µM) was “Low light scattering”. For the same molecule, the z-average hydrodynamic diameter ([3]; 15°C) was about 230 nm, the z-average hydrodynamic diameter ([3]; 45°C) was about 470 nm and the “Ca^2+ ions bound” value [4] was “two Ca^2+ ions; also recorded: two high affinity Ca^2+-binding sites in the N-lobe”.

B2: Δ21TgCEN1: truncated variant of TgCEN1 lacking the first 21 residues (22–169) (protein)
chain: LTEEQRQEIKEAFDLFDTDGSGCIDAKELKVAMRALGFEPKKEEIRKMIADVDKDGTGSVDFQEFLSLMTVKMAERDPREEILKAFRLFDDDETGKISFKNLKRVSKELGENLTDEELQEMIDEADRDGDGEINEEEFIRIMRKTNLF
With B2 the “turbidity or size distribution changes” value [5] was “No changes in turbidity or size distribution”, the “turbidity at 340 nm” value ([6]; 1 mM CaCl2, same conditions as full-length (20 µM, 37°C, pH 7.5)) was “no changes in turbidity at 340 nm” and the self-assembly process ([6]; removal of the first 21 residues, Ca^2+) was “completely abolished”.

B3: N-TgCEN1: N-terminal domain of TgCEN1, 1–94 aa (protein)
chain: MHSRKGASSLPRGRGAGKKTELTEEQRQEIKEAFDLFDTDGSGCIDAKELKVAMRALGFEPKKEEIRKMIADVDKDGTGSVDFQEFLSLMTVKM
modifications: left off: His tag (from the Nickel affinity chromatography), end not stated, cleaved
For B3, the “turbidity at 340 nm” value [7] was “no turbidity changes at 340 nm”, the particle diameter ([8]; 1 mM CaCl2, 20 mM Tris–HCl, 20 mM KCl pH 7.5) was 250 ± 1 nm and the “association at high ionic strength” value ([8]; selected KCl concentrations, 1 mM CaCl2, DLS) was “inhibition of association process”.
